Assay results as given in ChEMBL document CHEMBL1157810, “Synthesis and evaluation of nitric oxide-releasing derivatives of farnesylthiosalicylic acid as anti-tumor agents” (Bioorg Med Chem, 2010).
Calls of active or inactive are those of the source. No cut-off for these calls is given here.

Tests used:
[1] = test system: MCF7; test: Cytotoxicity against human MCF7 cells after 48 hrs by MTT assay; format: functional, cell-based; conditions: MCF7, 48 h
Summary of the method: (§1)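 Cells at 5–10 × 10³/well grown overnight in RPMI-1640, then exposed in triplicate to a concentration series for 48 h. MTT (1 mg/mL) added for the final 4 h, formazan dissolved in DMSO, read at 570 nm against 595 nm reference. Untreated cells served as negative control, 1% Triton-treated cells as positive control. Inhibition calculated relative to negative-control OD. IC50 taken as concentration giving 50% growth inhibition.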

[2] = Cytotoxicity against human U87 cells after 48 hrs by MTT assay; format: functional, cell-based, U-87MG ATCC; conditions: U-87 MG; summary of the method: as §1
[3] = test system: MDA-MB-231; test: Cytotoxicity against human MDA-MB-231 cells after 48 hrs by MTT assay; format: functional, cell-based; conditions: MDA-MB-231, 48 h; summary of the method: as §1
[4] = test system: SGC-7901; test: Cytotoxicity against human SGC7901 cells after 48 hrs by MTT assay; format: functional, cell-based; conditions: SGC-7901, 48 h; summary of the method: as §1
[5] = test system: U-251; test: Cytotoxicity against human U251 cells after 48 hrs by MTT assay; format: functional, cell-based; conditions: U-251, 48 h; summary of the method: as §1
[6] = test system: U-251; test: Induction of NO production in human U251 cells at 100 uM after 30 to 300 mins by Griess assay; format: functional, cell-based
Summary of the method: (§2)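 Cells treated with compound at 100 µM. Nitrate/nitrite in cell lysates measured by Griess reaction at 540 nm over 30–300 min and quantified from a sodium nitrate standard curve. Diluent-treated cells gave background. Reported values are means of two experiments at 240 min post-treatment.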

[7] = test system: U-87MG ATCC; test: Induction of NO production in human U87 cells at 100 uM after 30 to 300 mins by Griess assay; format: functional, cell-based; summary of the method: as §2
[8] = test system: MDA-MB-231; test: Induction of NO production in human MDA-MB-231 cells at 100 uM after 30 to 300 mins by Griess assay; format: functional, cell-based; summary of the method: as §2
[9] = test system: MCF7; test: Induction of NO production in human MCF7 cells at 100 uM after 30 to 300 mins by Griess assay; format: functional, cell-based; summary of the method: as §2
[10] = test system: SGC-7901; test: Induction of NO production in human SGC7901 cells at 100 uM after 30 to 300 mins by Griess assay; format: functional, cell-based; summary of the method: as §2
[11] = test system: MDA-MB-231; test: Induction of NO production in human MDA-MB-231 cells at 100 uM after 30 to 300 mins by Griess assay in presence of hemoglobin; format: functional, cell-based
Summary of the method: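 MDA-MB-231 cells (5 × 10⁶/well) were treated in triplicate with 100 µM compound […], harvested and lysed. Lysates were mixed with Griess reagent for 30–300 min and absorbance read at 540 nm. Nitrate/nitrite was quantified against a sodium nitrate standard curve, with diluent-treated cells as background.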

[12] = test system: MDA-MB-231; test: Cytotoxicity against human MDA-MB-231 cells after 24 hrs by MTT assay in presence of hemoglobin
[13] = test system: MDA-MB-231; test: Inhibition of Ras activation in human MDA-MB-231 cells assessed as reduction in phosphorylated Akt levels at 5 uM after 8 hrs by Western blot; format: cell-based
Summary of the method: (§3)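 MDA-MB-231 cells at 1.5 × 10⁵/mL exposed to 1 or 5 µM compound or vehicle for 8 h, then harvested and lysed. Lysates resolved by SDS–PAGE and immunoblotted with antibodies to phospho-Akt (Ser473), phospho-ERK (Thr202/Tyr204), phospho-Raf (Ser259), total Akt, total ERK and β-actin. Detection by HRP-conjugated secondary antibodies and enhanced chemiluminescence. Blots representative of two experiments.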

[14] = test system: MDA-MB-231; test: Inhibition of Ras activation in human MDA-MB-231 cells assessed as reduction in phosphorylated ERK levels at 5 uM after 8 hrs by Western blot; format: cell-based; summary of the method: as §3
[15] = test system: MDA-MB-231; test: Inhibition of Ras activation in human MDA-MB-231 cells assessed as reduction in phosphorylated Raf levels at 5 uM after 8 hrs by Western blot; format: cell-based; summary of the method: as §3
[16] = test system: MDA-MB-231; test: Ratio of IC50 for sorafenib to IC50 for drug for cytotoxicity against human MDA-MB-231 cells after 48 hrs by MTT assay; format: functional
[17] = test system: MDA-MB-231; test: Ratio of IC50 for FTA to IC50 for drug for cytotoxicity against human MDA-MB-231 cells after 48 hrs by MTT assay; format: functional

SMILES | IC50 [1] | IC50 [2] | IC50 [3] | IC50 [4] | IC50 [5] | Activity [6] | Activity [7] | Activity [8] | Activity [9] | Activity [10] | Activity [11] | Activity [12] | Activity [13] | Activity [14] | Activity [15] | Ratio IC50 [16] | Ratio IC50 [17]
CC(C)=CCC/C(C)=C/CC/C(C)=C/CSc1ccccc1C(=O)N[C@@H](C)C(=O)OCC#CCOc1no[n+]([O-])c1S(=O)(=O)c1ccccc1 | 5.03 µM | 5.18 µM | 1.01 µM | 11.4 µM | 7.31 µM |  |  |  |  |  |  |  |  |  |  |  | 
CC(C)=CCC/C(C)=C/CC/C(C)=C/CSc1ccccc1C(=O)NCC(=O)OCCOCCOc1no[n+]([O-])c1S(=O)(=O)c1ccccc1 | 6.59 µM | 7.34 µM | 2.41 µM | 19.5 µM | 8.58 µM | Active | Active | Active | Active | Active |  |  |  |  |  |  | 
CC(C)=CCC/C(C)=C/CC/C(C)=C/CSc1ccccc1C(=O)N[C@@H](C)C(=O)OCCOCCOc1no[n+]([O-])c1S(=O)(=O)c1ccccc1 | 7.68 µM | 18.1 µM | 4.21 µM | 11.3 µM | 8.04 µM | Active | Active | Active | Active | Active | inactive | inactive | Active | Active | Active |  | 
O=S(=O)(c1ccccc1)c1c(OCC#CCO)no[n+]1[O-] |  |  | 6.97 µM |  |  |  |  |  |  |  |  |  |  |  |  |  | 
CC(C)=CCC/C(C)=C/CC/C(C)=C/CSc1ccccc1C(=O)N[C@@H](Cc1ccccc1)C(=O)OCC#CCOc1no[n+]([O-])c1S(=O)(=O)c1ccccc1 | > 50 µM | > 50 µM | > 50 µM | > 50 µM | > 50 µM |  |  |  |  |  |  |  |  |  |  |  | 
CC(C)=CCC/C(C)=C/CC/C(C)=C/CSc1ccccc1C(=O)NCC(=O)OC(C)CCOc1no[n+]([O-])c1S(=O)(=O)c1ccccc1 (stereo not drawn) | 9.11 µM | 15.3 µM | 7.26 µM | 11.9 µM | 10.8 µM |  |  |  |  |  |  |  |  |  |  |  | 
CC(C)=CCC/C(C)=C/CC/C(C)=C/CSc1ccccc1C(=O)NCC(=O)OCCCCOc1no[n+]([O-])c1S(=O)(=O)c1ccccc1 | 25.1 µM | > 50 µM | 9.99 µM | > 50 µM | 28.2 µM |  |  |  |  |  |  |  |  |  |  |  | 
CC(C)=CCC/C(C)=C/CC/C(C)=C/CSc1ccccc1C(=O)N[C@@H](Cc1ccccc1)C(=O)OC(C)CCOc1no[n+]([O-])c1S(=O)(=O)c1ccccc1 (stereo partly drawn) | > 50 µM | > 50 µM | > 50 µM | > 50 µM | > 50 µM | Active | Active | Active | Active | Active |  |  |  |  |  |  | 
CC(C)=CCC/C(C)=C/CC/C(C)=C/CSc1ccccc1C(=O)N1CCC[C@H]1C(=O)OCCOCCOc1no[n+]([O-])c1S(=O)(=O)c1ccccc1 | 8.77 µM | 12.9 µM | 3.16 µM | 7.86 µM | 4.83 µM | Active | Active | Active | Active | Active |  |  |  |  |  |  | 
CC(C)=CCC/C(C)=C/CC/C(C)=C/CSc1ccccc1C(=O)N1CCC[C@H]1C(=O)OC(C)CCOc1no[n+]([O-])c1S(=O)(=O)c1ccccc1 (stereo partly drawn) | 6.5 µM | 8.47 µM | 1.54 µM | 13.9 µM | 7.93 µM |  |  |  |  |  |  |  |  |  |  |  | 
CC(C)=CCC/C(C)=C/CC/C(C)=C/CSc1ccccc1C(=O)N1CCC[C@H]1C(=O)OCCCCOc1no[n+]([O-])c1S(=O)(=O)c1ccccc1 | 7.47 µM | 9 µM | 3.14 µM | 22.5 µM | 6.99 µM |  |  |  |  |  |  |  |  |  |  |  | 
CC(C)=CCC/C(C)=C/CC/C(C)=C/CSc1ccccc1C(=O)N[C@@H](C)C(=O)OC(C)CCOc1no[n+]([O-])c1S(=O)(=O)c1ccccc1 (stereo partly drawn) | 11.1 µM | 20.4 µM | 5.05 µM | > 50 µM | 15.3 µM |  |  |  |  |  |  |  |  |  |  |  | 
O=S(=O)(c1ccccc1)c1c(OCCCCO)no[n+]1[O-] |  |  | 9.87 µM |  |  |  |  |  |  |  |  |  |  |  |  |  | 
CC(C)=CCC/C(C)=C/CC/C(C)=C/CSc1ccccc1C(=O)O [SALIRASIB] | 46.8 µM | 54 µM | 51.2 µM | 37.7 µM | 46.9 µM |  |  |  |  |  |  |  | inactive | inactive | inactive |  | 
CC(C)=CCC/C(C)=C/CC/C(C)=C/CSc1ccccc1C(=O)N1CCC[C@H]1C(=O)OCC#CCOc1no[n+]([O-])c1S(=O)(=O)c1ccccc1 | 5.49 µM | 13.5 µM | 1.07 µM | 7.35 µM | 3.56 µM | Active | Active | Active | Active | Active |  |  |  |  |  | 4 | 50
CC(C)=CCC/C(C)=C/CC/C(C)=C/CSc1ccccc1C(=O)N[C@@H](Cc1ccccc1)C(=O)OCCCCOc1no[n+]([O-])c1S(=O)(=O)c1ccccc1 | > 50 µM | > 50 µM | > 50 µM | > 50 µM | > 50 µM |  |  |  |  |  |  |  |  |  |  |  | 
CC(C)=CCC/C(C)=C/CC/C(C)=C/CSc1ccccc1C(=O)NCC(=O)OCC#CCOc1no[n+]([O-])c1S(=O)(=O)c1ccccc1 | 6.91 µM | 14.8 µM | 7.23 µM | 11.4 µM | 11.7 µM | Active | Active | Active | Active | Active |  |  |  |  |  |  | 
CC(C)=CCC/C(C)=C/CC/C(C)=C/CSc1ccccc1C(=O)N[C@@H](C)C(=O)OCCCCOc1no[n+]([O-])c1S(=O)(=O)c1ccccc1 | 8.68 µM | 26.4 µM | > 50 µM | 44.6 µM | 7.95 µM |  |  |  |  |  |  |  |  |  |  |  | 
CNC(=O)c1cc(Oc2ccc(NC(=O)Nc3ccc(Cl)c(C(F)(F)F)c3)cc2)ccn1 [SORAFENIB] | 8.83 µM | 21.1 µM | 4.77 µM | 10.4 µM | 24.7 µM |  |  |  |  |  |  |  |  |  |  |  | 
CC(C)=CCC/C(C)=C/CC/C(C)=C/CSc1ccccc1C(=O)N[C@@H](Cc1ccccc1)C(=O)OCCOCCOc1no[n+]([O-])c1S(=O)(=O)c1ccccc1 | > 50 µM | > 50 µM | > 50 µM | > 50 µM | > 50 µM |  |  |  |  |  |  |  |  |  |  |  | 
O=S(=O)(c1ccccc1)c1c(OCCOCCO)no[n+]1[O-] |  |  | 20.5 µM |  |  |  |  |  |  |  |  |  |  |  |  |  | 
